In this series the test system is MS2 coat protein. Kind of series: apparent Kd, MS2 coat protein; higher = weaker binding; RNA-MaP array; FMN 200 µM where present. Put shortly: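 The apparent Kd is reported as the median of filtered per-cluster binding-curve fits. To get these curves, designs transcribed by stalled E. coli RNA polymerase on Illumina sequencing-chip clusters were titrated with SNAP-549-labelled MS2 coat protein from 0.7 or 1.5 nM, doubling to 3 µM. Titrations were run without and then with constant ligand in 100 mM Tris-HCl pH 7.5, 80 mM KCl, 4 mM MgCl2, BSA, DTT, yeast tRNA and Tween-20, and green signal was normalised to red-channel RNA signal and control-cluster median Fmax.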

Where [1] appears, read: designed as: OFF switch for flavin mononucleotide, no ligand.
[2] abbreviates: ligand present: flavin mononucleotide, designed as: OFF switch for flavin mononucleotide.
[3] abbreviates: designed as: ON switch for flavin mononucleotide, no ligand.
Where [4] appears, read: ligand present: flavin mononucleotide, designed as: ON switch for flavin mononucleotide.

As to “CCGCAAAUGCAGGAUAUCGUAUCGGAUACGAUACGAGAAGGGCAUACAUGAGGAUCACCCAUGUGUCCUAGCGG”, the apparent Kd (in general, a dissociation constant that holds for the conditions of the assay) by setting is: under setting [1], 16.6 nM; under setting [2], 35.2 nM.

As for “UUUUUGUGAGGAUAUGGAAUAUCUUCUAUUUAUUAUUAAUUCCAGAAGGCACAUGAGGAUCACCCAUGUAUUUU”, the “apparent Kd” value is 19.9 nM under setting [1] and 25.2 nM under setting [2].

With “AGUACUACAGGAUAUACGAGGGAGGUCCACGUGACCCUUCUACAUGAGGAUCACCCAUGUAGAAGGGUAGUACA”, the “apparent Kd” value was found to be 13.9 nM under setting [1] and 13.9 nM under setting [2].

Take “GUUGGUUAUGUAGGAUAUGCGAGGCGAGCCUAAGCAGAAGGACAUGAGGAUCACCCAUGUAUUGCGGUCUGCGUUCAGAUCGCU”: the “apparent Kd” value reads like this: under setting [1], 36.2 nM; under setting [2], 156 nM.

In the case of “UAAAAACAUGAGGAUCACCCAUGUGAGGAUAUCGAAAAAAAAAAAUUAAAAAAGGAAGCGAGAAGGUACGGGAU”, the “apparent Kd” value under setting [1] stood at 53.1 nM and the “apparent Kd” value under setting [2] was found to be 49.6 nM.

Regarding “GGUGUGUCAGGAUAUCAACACACGGCAGCAGCGUUAUGCGUUGAGAAGGGACAUGAGGAUCACCCAUGUGACGG”, the “apparent Kd” value reads like this: under setting [1], 46 nM; under setting [2], 70.9 nM.

For the sequence “UUUAUUUUUACAGGAUAUCAUCUAUAUAUCACAUGCACAUGUUUACAUGAGGAUCACCCAUGUUUUGAGAAGGGUAAUGAAACA”, the “apparent Kd” value was determined as 79.6 nM under setting [3] and 59 nM under setting [4].

Take “GUUUACGCAUGAGGAUAUGCUCGCAUUUCAAGAGCAGAAGGUAUGUCUUUAGACAUGAGGAUCACCCAUGUAUUUAUCAUUGAA”: the “apparent Kd” value is, setting by setting: under setting [3], 166 nM; under setting [4], 28.4 nM.

As for “CUUUUGUGAGGAUAUCAGUAGUAAUACAAUAGUAUUACUACUGAGAAGGCACAUGAGGAUCACCCAUGUUCCUC”, the “apparent Kd” value by setting is: under setting [1], 45 nM; under setting [2], 162 nM.

On to “AUUUAACCCAGCGGUGCUGAUGCACAUGAGGAUCACCCAUGUAGAAGGCAGCUAGACACUUAAGCUGAGGAUAUACAUGUAAGA”, for which the “apparent Kd” value reads like this: under setting [1], 15.6 nM; under setting [2], 63.3 nM.

Turning to “CUAUUUAGUGCCUCAUGUACAUGAGGAUCACCCAUGUUAACUUAGGAUAUAUUUAUAUUGUUAGAGUAGAAGGAAGUACUAUUU”, the “apparent Kd” value is, setting by setting: under setting [1], 26.3 nM; under setting [2], 21.5 nM.

Turning to “UUGUUAUAUGUAGGAUAUGCGUAUUAUUGUUAUGCAGAAGGACAUGAGGAUCACCCAUGUAUAUUAUUGUUAUAUAUUAUAUAU”, the “apparent Kd” value runs as follows: under setting [1], 25.7 nM; under setting [2], 66.5 nM.

Take “GGCUACGUUUCGUAGCAGUGUCAUCGAGAAGGCCCUGACAUGAGGAUCACCCAUGUUGUUACAUGGGAGGAUAUCGAUGAUACC”: the “apparent Kd” value under setting [3] stood at 12.1 nM and the “apparent Kd” value under setting [4] was 5.27 nM.

Regarding “UAUAAAAUAGGAUGACAUGAGGAUCACCCAUGUUGCGCGAGGAGAAGGCCCAUUCGGCAACUAUGGGAGGAUAUCCAUCGCCUG”, the “apparent Kd” value was 66.5 nM under setting [3] and 24.1 nM under setting [4].

In the case of “AACUAGCUAGGAUAUACAUGAGGAUCACCCAUGUAAAAAAAAAAAAAAAAAUUUUUAUGUAGAAGGAGCUAGUA”, the “apparent Kd” value reads like this: under setting [1], 34 nM; under setting [2], 41.2 nM.

As to “GUCAAGUGAGGAUAUGAUUGUACAACAGACUAGCAUCUGCAUCAGAAGGCACAUGAGGAUCACCCAUGUUUGUC”, the “apparent Kd” value turned out to be 17.5 nM under setting [1] and 17.7 nM under setting [2].

For the sequence “GGAUAGGACAGAGGAUAUACGUGCUAGAGAUACUAGCAAAUAAUCCUUACAUGAGGAUCACCCAUGUAGAAGGCUGUCCUAUCG”, the “apparent Kd” value is 20.2 nM under setting [1] and 48 nM under setting [2].

“CGCUCAAUUCUUUAGGUUAGAAUCAGAAGGCGUAACAUGAGGAUCACCCAUGUAUAGACGUGUAACGAGGAUAUGAAUUGAGCG”: the “apparent Kd” value by setting is: under setting [1], 5.64 nM; under setting [2], 5.46 nM.

With “AUAUUAAUAGUAAGGAUAUGCGUGUAUGUAGUUAUGCAGAAGGUACAUGAGGAUCACCCAUGUAUUAAUGUGUA”, the “apparent Kd” value worked out at 14.2 nM under setting [1] and 15.4 nM under setting [2].

As to “AAGAAGUCAGGAUAUCCAUGGCGGCACUUGCGUGGUGGCGUGGAGAAGGGACAUGAGGAUCACCCAUGUAAAGA”, the “apparent Kd” value amounted to 51.4 nM under setting [1] and 35.8 nM under setting [2].

Regarding “UAUAUAUAGUAAGGAUAUGUAAUUAUUUUAUACACAGAAGGUACUGACAUGAGGAUCACCCAUGUUUUAGUGUGGGCAUGUAGA”, the “apparent Kd” value reads like this: under setting [1], 55.3 nM; under setting [2], 86.5 nM.

For the sequence “GUAUCAUACCAAGGAUAUUUAGGACUUGUGUAGACAUGAGGAUCACCCAUGUGGCGUUAGUCACGGGAGAAGGUGGUAUGAUAC”, the “apparent Kd” value reads like this: under setting [3], 78.5 nM; under setting [4], 18.8 nM.

Consider “AAAAAAAAAAGUCAGGAUAUGCAGGGCGGGACAUGAGGAUCACCCAUGUGGCGGAAAAAAAAAAAGCAGAAGGGACGAAUAAAAAA”, for which the “apparent Kd” value under setting [3] is 53.2 nM and the “apparent Kd” value under setting [4] stood at 27.4 nM.

Take “GAUAGAGAGCAGGAUAUCAUAGAAAUGUAUGAAUGAGAAGGGCUCACAUGAGGAUCACCCAUGUGGUCCUAGAU”: the “apparent Kd” value came to 25.8 nM under setting [1] and 236 nM under setting [2].

As to “GGCAAUAUGUAGGAUAUCGUAUCGGAAACGAUACGAGAAGGGCAAACAUGAGGAUCACCCAUGUUCCUUAAGCC”, the “apparent Kd” value was 15 nM under setting [1] and 17.4 nM under setting [2].

On to “GCCUCACAUGAGGAUCACCCAUGUCAGGAUAUAGGAGGCGAUAGAAAUCCUACCGCCGCUAGAAGGGACUGGCA”, for which the “apparent Kd” value amounted to 39.8 nM under setting [1] and 91.2 nM under setting [2].

With “CUCUUGUGAGGAUAUGUAGGUUACGAGAGCAAAACGAACGGACAGAAGGUACAUGAGGAUCACCCAUGUGGGAU”, the “apparent Kd” value under setting [1] came to 109 nM and the “apparent Kd” value under setting [2] worked out at 95.4 nM.

As for “CGCAACAUACAGAAGGAGUAAUUUAGAAGUGUACUAGGAUAUGUUUACAUGAGGAUCACCCAUGUCGAUGGGUAAAUAGUUGCG”, the “apparent Kd” value reads like this: under setting [1], 988 nM; under setting [2], 437 nM.

“AACUCGUCAGGAUAUGCGCGCAGUUGCUGCGCUUCGCCGUUGCAGAAGGGACAUGAGGAUCACCCAUGUAGGUC”: the “apparent Kd” value under setting [1] worked out at 35.8 nM and the “apparent Kd” value under setting [2] came to 43.5 nM.

As to “CCGAGAAGGACAGGAUAUGGACAUGAGGAUCACCCAUGUACAUGGGAAUAUAUACUGAAUUUUUACUAGAAGGGUUACAUAAAU”, the “apparent Kd” value was determined as 19.3 nM under setting [1] and 14.9 nM under setting [2].

Consider “CCUCUACAUGAGGAUCACCCAUGUGAGGAUAUGUGAGGCGCGCUCGAUGAGCGCACCGAUAGAAGGCAUGUGGU”, for which the “apparent Kd” value under setting [1] turned out to be 25.8 nM and the “apparent Kd” value under setting [2] turned out to be 70.5 nM.

On to “AUGGUGACGUAGAAGGGUGACAUGAGGAUCACCCAUGUGCCGAUAUAUCUCGAGAUAUGUCGGCCACAGGAUAUACGUGCCAUC”, for which the “apparent Kd” value reads like this: under setting [3], 150 nM; under setting [4], 158 nM.

“GAUUAUAAGUAAGGAUAUGUAUAUGAAACAUCUACAGAAGGUACAUGAGGAUCACCCAUGUUCUUGCAGCGUGACUAUGUAAUC”: the “apparent Kd” value runs as follows: under setting [1], 24 nM; under setting [2], 27.9 nM.

“GUCUCGUGAGGAUAUGACGCUACUUUUUUGUUUUAGUAGAGUCAGAAGGCACAUGAGGAUCACCCAUGUGAUUC”: the “apparent Kd” value runs as follows: under setting [1], 78.6 nM; under setting [2], 48.7 nM.

As to “GUCAGCUCGUGAGGAUAUACAUGUGCUGGAUACAGCACUAUUAAAUUCACAUGAGGAUCACCCAUGUAGAAGGCACGAGCUGAU”, the “apparent Kd” value is, setting by setting: under setting [1], 15.6 nM; under setting [2], 17.8 nM.

As to “GGAUAGUGAGGAUAUCGAUGUUAGGAGGAUGAGGUAGGAUGCGAGAAGGCACAUGAGGAUCACCCAUGUAUGGU”, the “apparent Kd” value under setting [1] was found to be 48.8 nM and the “apparent Kd” value under setting [2] was 38.8 nM.

For the sequence “GGAUCCAACACAGGAUAUGCUGGACUUUGUCCAGCAGAAGGGUGAAGAACAUGAGGAUCACCCAUGUGGAUCCAUAUAUUUAAU”, the “apparent Kd” value amounted to 483 nM under setting [3] and 42.4 nM under setting [4].

The values are drawn from the EternaBench riboswitch data.
